Tests used:
[1] = target: T1, Potassium voltage-gated channel subfamily A member 3 (Homo sapiens, UniProt P22001); assay: Inhibition of voltage-gated potassium channel subunit Kv1.3 in chinese hamster ovary cells; format: functional, cell-based
How it was run: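 Depolarization-induced ⁸⁶Rb⁺ efflux measured in CHO cells stably transfected with human Kv1.3 channel (Rb_Kv functional assay), with short compound incubation; IC50 reported.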

[2] = target: T1, Potassium voltage-gated channel subfamily A member 3; assay: Relative T cell IC50 compared to IC50 for correolide assay; format: functional, cell-based
How it was run: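 Ratio of correolide IC50 to compound IC50 in the anti-CD3-stimulated human peripheral blood T cell proliferation assay; a larger value means greater potency.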

[3] = target: T1, Potassium voltage-gated channel subfamily A member 3; assay: Inhibitory activity against voltage-gated potassium channel subunit Kv1.3 of human T cells; format: functional, cell-based, T-cell

T1 sequence (P22001 whole entry): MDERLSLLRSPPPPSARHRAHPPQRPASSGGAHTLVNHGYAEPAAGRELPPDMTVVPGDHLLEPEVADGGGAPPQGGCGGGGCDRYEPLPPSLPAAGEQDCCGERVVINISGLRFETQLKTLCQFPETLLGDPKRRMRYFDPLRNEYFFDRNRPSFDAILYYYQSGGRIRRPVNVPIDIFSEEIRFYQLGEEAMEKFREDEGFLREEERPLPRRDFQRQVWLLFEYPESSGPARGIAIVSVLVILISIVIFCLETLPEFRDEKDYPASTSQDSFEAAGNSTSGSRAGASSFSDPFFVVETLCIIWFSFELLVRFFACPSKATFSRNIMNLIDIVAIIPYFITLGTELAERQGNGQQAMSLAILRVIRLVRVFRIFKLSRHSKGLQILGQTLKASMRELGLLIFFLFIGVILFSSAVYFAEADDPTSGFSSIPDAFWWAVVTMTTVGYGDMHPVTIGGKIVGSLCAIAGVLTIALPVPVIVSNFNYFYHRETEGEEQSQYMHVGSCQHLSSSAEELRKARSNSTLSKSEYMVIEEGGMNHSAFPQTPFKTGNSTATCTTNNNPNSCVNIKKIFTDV

Compound | IC50 [1] | Ratio [2] | IC50 [3]
CC(=O)O[C@H]1C2[C@@](C)(CCC3C(O)(CCCCc4ccccc4)C(C)=C[C@@H](OC(C)=O)[C@@]32C)C2C=CCOC[C@]2([C@@H](C)OC(C)=O)[C@H]1OC(C)=O (stereo not given in full) | 0.27 µM | – | –
CC(=O)O[C@H]1C2[C@@](C)(CCC3C(O)(C[C@H](C)c4ccccc4)C(C)=C[C@@H](OC(C)=O)[C@@]32C)C2C=CCOC[C@]2([C@@H](C)OC(C)=O)[C@H]1OC(C)=O (stereo not given in full) | 0.12 µM | 0.3 | 0.613 µM
CC(=O)O[C@H]1C2[C@@](C)(CCC3C(O)(CCC=C(C)C)C(C)=C[C@@H](OC(C)=O)[C@@]32C)C2C=CCOC[C@]2([C@@H](C)OC(C)=O)[C@H]1OC(C)=O (stereo not given in full) | 0.021 µM | – | –
C=C(CC1(O)C(C)=C[C@@H](OC(C)=O)[C@@]2(C)C1CC[C@]1(C)C2[C@H](OC(C)=O)[C@H](OC(C)=O)[C@@]2([C@@H](C)OC(C)=O)COCC=CC12)c1ccccc1[S+](C)[O-] (stereo in doubt; 35) | 0.259 µM | – | –
C=C(CC1(O)C(C)=C[C@@H](OC(C)=O)[C@@]2(C)C1CC[C@]1(C)C2[C@H](OC(C)=O)[C@H](OC(C)=O)[C@@]2([C@@H](C)OC(C)=O)COCC=CC12)c1ccccc1S(=O)OC (stereo not given in full) | 0.352 µM | – | –
C=C(CC1(O)C(C)=C[C@@H](OC(C)=O)[C@@]2(C)C1CC[C@]1(C)C2[C@H](OC(C)=O)[C@H](OC(C)=O)[C@@]2([C@@H](C)OC(C)=O)COCC=CC12)c1ccccc1[S+](C)[O-] (stereo in doubt; 34) | 0.145 µM | – | –
COc1ccc(CCC2(O)C(C)=C[C@@H](OC(C)=O)[C@@]3(C)C2CC[C@]2(C)C3[C@H](OC(C)=O)[C@H](OC(C)=O)[C@@]3([C@@H](C)OC(C)=O)COCC=CC23)cc1 (stereo not given in full) | 0.13 µM | – | –
C=CC[C@H](CC1(O)C(C)=C[C@@H](OC(C)=O)[C@@]2(C)C1CC[C@]1(C)C2[C@H](OC(C)=O)[C@H](OC(C)=O)[C@@]2([C@@H](C)OC(C)=O)COCC=CC12)c1ccccc1OC (stereo not given in full) | 0.021 µM | 5.6 | 0.0329 µM
CCc1ccccc1[C@H](CC)CC1(O)C(C)=C[C@@H](OC(C)=O)[C@@]2(C)C1CC[C@]1(C)C2[C@H](OC(C)=O)[C@H](OC(C)=O)[C@@]2([C@@H](C)OC(C)=O)COCC=CC12 (stereo not given in full) | 0.012 µM | – | –
CC(=O)O[C@H]1C2[C@@](C)(CCC3C(O)(CCCc4ccccc4)C(C)=C[C@@H](OC(C)=O)[C@@]32C)C2C=CCOC[C@]2([C@@H](C)OC(C)=O)[C@H]1OC(C)=O (stereo not given in full) | 0.15 µM | – | –
C=C(CC1(O)C(C)=C[C@@H](OC(C)=O)[C@@]2(C)C1CC[C@]1(C)C2[C@H](OC(C)=O)[C@H](OC(C)=O)[C@@]2([C@@H](C)OC(C)=O)COCC=CC12)c1ccccc1OC (stereo not given in full) | 0.011 µM | 3.6 | 0.0511 µM
C=C(CC1(O)C(C)=C[C@@H](OC(C)=O)[C@@]2(C)C1CC[C@]1(C)C2[C@H](OC(C)=O)[C@H](OC(C)=O)[C@@]2([C@@H](C)OC(C)=O)COCC=CC12)c1ccccc1SCC (stereo not given in full) | 0.017 µM | 5.8 | 0.0317 µM
CCOc1ccccc1[C@H](C)CC1(O)C(C)=C[C@@H](OC(C)=O)[C@@]2(C)C1CC[C@]1(C)C2[C@H](OC(C)=O)[C@H](OC(C)=O)[C@@]2([C@@H](C)OC(C)=O)COCC=CC12 (stereo not given in full) | 0.037 µM | 15 | 0.0123 µM
C=C(CC1(O)C(C)=C[C@@H](OC(C)=O)[C@@]2(C)C1CC[C@]1(C)C2[C@H](OC(C)=O)[C@H](OC(C)=O)[C@@]2([C@@H](C)OC(C)=O)COCC=CC12)c1ccccc1CC (stereo not given in full) | 0.044 µM | 7.2 | 0.0255 µM
CC(=O)O[C@H]1C2[C@@](C)(CCC3C(O)(c4ccccc4)C(C)=C[C@@H](OC(C)=O)[C@@]32C)C2C=CCOC[C@]2([C@@H](C)OC(C)=O)[C@H]1OC(C)=O (stereo not given in full) | 2 µM | – | –
COc1ccccc1CCC1(O)C(C)=C[C@@H](OC(C)=O)[C@@]2(C)C1CC[C@]1(C)C2[C@H](OC(C)=O)[C@H](OC(C)=O)[C@@]2([C@@H](C)OC(C)=O)COCC=CC12 (stereo not given in full) | 0.014 µM | 1.3 | 0.142 µM
CC[C@H](CC1(O)C(C)=C[C@@H](OC(C)=O)[C@@]2(C)C1CC[C@]1(C)C2[C@H](OC(C)=O)[C@H](OC(C)=O)[C@@]2([C@@H](C)OC(C)=O)COCC=CC12)c1ccccc1OC (stereo not given in full) | 0.028 µM | 6.3 | 0.0292 µM
CCOc1ccccc1CCC1(O)C(C)=C[C@@H](OC(C)=O)[C@@]2(C)C1CC[C@]1(C)C2[C@H](OC(C)=O)[C@H](OC(C)=O)[C@@]2([C@@H](C)OC(C)=O)COCC=CC12 (stereo not given in full) | 0.034 µM | 2.3 | 0.08 µM

Compound | IC50 [1] | Ratio [2] | IC50 [3]
COc1cccc(CCC2(O)C(C)=C[C@@H](OC(C)=O)[C@@]3(C)C2CC[C@]2(C)C3[C@H](OC(C)=O)[C@H](OC(C)=O)[C@@]3([C@@H](C)OC(C)=O)COCC=CC23)c1 (stereo not given in full) | 0.024 µM | 0.14 | 1.31 µM
C=C1C[C@@]2(O)C3CC[C@]4(C)C([C@H](OC(C)=O)[C@H](OC(C)=O)[C@@]5([C@@H](C)OC(C)=O)COC(=O)C=CC45)[C@@]3(C)[C@H](OC(C)=O)[C@H](OC(C)=O)[C@@]2(C)C2(C(=O)OC)O[C@H]12 (stereo not given in full) [CORRELOID] | 0.1 µM | – | 0.184 µM
CC(=O)O[C@H]1C2[C@@](C)(CCC3C(O)(C(C)Cc4ccccc4)C(C)=C[C@@H](OC(C)=O)[C@@]32C)C2C=CCOC[C@]2([C@@H](C)OC(C)=O)[C@H]1OC(C)=O (stereo not given in full) | 0.2 µM | – | –
C=CC1(O)C(C)=C[C@@H](OC(C)=O)[C@@]2(C)C1CC[C@]1(C)C2[C@H](OC(C)=O)[C@H](OC(C)=O)[C@@]2([C@@H](C)OC(C)=O)COCC=CC12 (stereo not given in full) | 1.81 µM | – | –
C=C(CC1(O)C(C)=C[C@@H](OC(C)=O)[C@@]2(C)C1CC[C@]1(C)C2[C@H](OC(C)=O)[C@H](OC(C)=O)[C@@]2([C@@H](C)OC(C)=O)COCC=CC12)c1ccccc1SC (stereo not given in full) | 0.014 µM | 12.5 | 0.0147 µM
CC(=O)O[C@H]1C2[C@@](C)(CCC3C(O)(Cc4ccccc4)C(C)=C[C@@H](OC(C)=O)[C@@]32C)C2C=CCOC[C@]2([C@@H](C)OC(C)=O)[C@H]1OC(C)=O (stereo not given in full) | 0.38 µM | – | –
CC(=O)O[C@H]1C2[C@@](C)(CCC3C(O)(CC(C)(C)c4ccccc4)C(C)=C[C@@H](OC(C)=O)[C@@]32C)C2C=CCOC[C@]2([C@@H](C)OC(C)=O)[C@H]1OC(C)=O (stereo not given in full) | 0.019 µM | 1 | 0.184 µM
CC(=O)O[C@H]1C2[C@@](C)(CCC3C(O)(CCc4ccccc4C(F)(F)F)C(C)=C[C@@H](OC(C)=O)[C@@]32C)C2C=CCOC[C@]2([C@@H](C)OC(C)=O)[C@H]1OC(C)=O (stereo not given in full) | 0.087 µM | 0.1 | 1.84 µM
C=C(C[C@]1(O)C(C)=C[C@@H](OC(C)=O)[C@]2(C)C3[C@H](OC(C)=O)[C@H](OC(C)=O)[C@@]4([C@@H](C)OC(C)=O)COCC=CC4[C@]3(C)CCC21)c1ccccc1 (stereo not given in full) | 0.019 µM | 1.4 | 0.131 µM
CC(=O)Oc1ccccc1CCC1(O)C(C)=C[C@@H](OC(C)=O)[C@@]2(C)C1CC[C@]1(C)C2[C@H](OC(C)=O)[C@H](OC(C)=O)[C@@]2([C@@H](C)OC(C)=O)COCC=CC12 (stereo not given in full) | 0.031 µM | – | –
CC(=O)O[C@H]1C2[C@@](C)(CCC3C(O)(CCc4ccccc4C)C(C)=C[C@@H](OC(C)=O)[C@@]32C)C2C=CCOC[C@]2([C@@H](C)OC(C)=O)[C@H]1OC(C)=O (stereo not given in full) | 0.041 µM | 0.95 | 0.194 µM
CC(=O)O[C@H]1C2[C@@](C)(CCC3C(O)(CCc4ccccc4)C(C)=C[C@@H](OC(C)=O)[C@@]32C)C2C=CCOC[C@]2([C@@H](C)OC(C)=O)[C@H]1OC(C)=O (stereo not given in full) | 0.026 µM | 0.4 | 0.46 µM
CCc1ccccc1[C@H](C)CC1(O)C(C)=C[C@@H](OC(C)=O)[C@@]2(C)C1CC[C@]1(C)C2[C@H](OC(C)=O)[C@H](OC(C)=O)[C@@]2([C@@H](C)OC(C)=O)COCC=CC12 (stereo not given in full) | 0.028 µM | 5 | 0.0368 µM
CC(=O)O[C@H]1C2[C@@](C)(CCC3C(O)(CCc4ccccc4O)C(C)=C[C@@H](OC(C)=O)[C@@]32C)C2C=CCOC[C@]2([C@@H](C)OC(C)=O)[C@H]1OC(C)=O (stereo not given in full) | 0.026 µM | 0.43 | 0.428 µM
CC(=O)O[C@H]1C2[C@@](C)(CCC3C(O)(CCc4ccccc4F)C(C)=C[C@@H](OC(C)=O)[C@@]32C)C2C=CCOC[C@]2([C@@H](C)OC(C)=O)[C@H]1OC(C)=O (stereo not given in full) | 0.074 µM | 0.75 | 0.245 µM
C=CCCC1(O)C(C)=C[C@@H](OC(C)=O)[C@@]2(C)C1CC[C@]1(C)C2[C@H](OC(C)=O)[C@H](OC(C)=O)[C@@]2([C@@H](C)OC(C)=O)COCC=CC12 (stereo not given in full) | 0.664 µM | – | –
C=CCC1(O)C(C)=C[C@@H](OC(C)=O)[C@@]2(C)C1CC[C@]1(C)C2[C@H](OC(C)=O)[C@H](OC(C)=O)[C@@]2([C@@H](C)OC(C)=O)COCC=CC12 (stereo not given in full) | 0.143 µM | – | –
C=CC[C@H](CC1(O)C(C)=C[C@@H](OC(C)=O)[C@@]2(C)C1CC[C@]1(C)C2[C@H](OC(C)=O)[C@H](OC(C)=O)[C@@]2([C@@H](C)OC(C)=O)COCC=CC12)c1ccccc1CC (stereo not given in full) | 0.048 µM | – | –

Source: ChEMBL document CHEMBL1144256, “Potent Kv1.3 inhibitors from correolide-modification of the C18 position” (Bioorg Med Chem Lett, 2005)
